# Source: PubChem (several laboratories)
# Neddyl block: inhibitors of cullin neddylation, primary screen, biochemical, TR-FRET, uHTS, NAE and Ubc12. NEDD8-conjugating enzyme Ubc12 (Homo sapiens) + NEDD8-activating enzyme E1 regulatory …. inhibition, % at 25 µM. 360,000 tested, 0.58% active. AID 651699, 2012; in the data active = inhibition above about 36%
# CSN deneddyl inh: inhibitors of CSN-mediated cullin deneddylation, primary screen, biochemical, fluorescence polarization, uHTS; 360,000 tested, 0.38% active; inhibition, % at 12.5 µM; Purified CSN, SCF-Nedd8-OG deneddylation; COP9 signalosome complex subunit 5 (Homo sapiens), Q92905;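 active = pattern-corrected inhibition above about 35%, with an unprinted fluorescence ratio check between 0.5 and 1.5, limit read from the data, passing the limit was not always enough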;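 note: 0% = enzyme with substrate and 100% = substrate without enzyme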
#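 Detection – fluorescence polarization · System – HEK293T-derived human Csn5 enzyme · Controls – substrate-only high control, full reaction low control · Timing – 90 min, room temperature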
# Rpn11 inh: Rpn11 (PSMD14) deubiquitinase inhibitors, primary screen, biochemical, fluorescence polarization, uHTS; 360,000 tested, 0.59% active; AID 588493, 2011; 26S proteasome non-ATPase regulatory subunit 14 (Homo sapiens), O00487; inhibition, % at 20 µM; human 26S proteasome, Ub4-pepOG fluorescence polarization; 20S core pre-blocked with epoxomicin;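 active = inhibition at 20 µM, scaled to each plate's controls, above about 33%, limit read from the data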
# Target sequence (O00487 whole entry, looked up): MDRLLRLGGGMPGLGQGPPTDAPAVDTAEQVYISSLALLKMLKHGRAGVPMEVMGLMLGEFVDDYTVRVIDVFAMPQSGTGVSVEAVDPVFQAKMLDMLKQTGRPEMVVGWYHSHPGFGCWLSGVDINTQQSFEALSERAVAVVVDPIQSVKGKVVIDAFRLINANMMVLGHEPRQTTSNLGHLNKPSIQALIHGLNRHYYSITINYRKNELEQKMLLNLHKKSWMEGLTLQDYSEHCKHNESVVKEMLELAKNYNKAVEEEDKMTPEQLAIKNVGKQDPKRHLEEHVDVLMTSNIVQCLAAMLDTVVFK
# TbMetRS inhib: T. brucei MetRS inhibitors, primary screen, biochemical, luminescence. methionyl-tRNA synthetase (Trypanosoma brucei brucei). purified T. brucei MetRS, ATP depletion, Kinase-Glo luminescence. inhibition, % at 11.9 µM. 360,000 tested, 0.4% active. AID 624268, 2012;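 active = inhibition above a per-plate cutoff of the control wells' mean inhibition plus 3 SD, cut at about 5.5% in these data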;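 note: 0% = DMSO wells median and 100% = median of wells with control inhibitor compound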
#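 Measured by: Kinase-Glo luciferase luminescence reporting remaining unconsumed ATP. Material: purified T. brucei MetRS enzyme. Doses: 11.9 µM compound single dose, 0.9% DMSO. Medium: HEPES buffer containing pyrophosphatase, BSA, spermine, DTT. Times: 15 min preincubation, 2 h reaction, all 25 °C. Reagent: methionine, ATP and bulk E. coli tRNA.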
# HNF4A DNA FP: change in binding of human HNF4A to DNA, primary screen, biochemical, fluorescence polarization, FITC-DNA; Hepatocyte nuclear factor 4-alpha (Homo sapiens), P41235; 1 h; activity change, % at 10 µM; 360,000 tested, 0.3% active; AID 1224865, 2016; in the data active = activity change above about 30%, passing the limit was not always enough
# PREPL inhibitor: PREPL enzyme inhibitors, primary screen, biochemical, fluorescence polarization. 320,000 tested, 0.68% active. Prolyl endopeptidase-like (Homo sapiens), Q4J6C6. recombinant PREPL, fluorescence polarization activity-based probe. inhibition, % at 5.96 µM. AID 2751, 2010; in the data active = inhibition above about 43%;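 note: 0% = enzyme with DMSO and 100% = wells lacking enzyme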
# An asterisk follows results filed as active; x = not tested or not shown. Compounds with a hit are over-represented: about 2.4% of the library has one in this group of screens.
SMILES,Neddyl block,CSN deneddyl inh,Rpn11 inh,TbMetRS inhib,HNF4A DNA FP,PREPL inhibitor
N=C1C(c2nc(-c3ccc(Cl)cc3)cs2)=C(O)CN1CCCN1CCOCC1,-27,-6,6,0,2,57*
N=c1c2c(n(Cc3ccc(Cl)cc3)c3c1CCC3)CCC2,-5,0,-38,0,42*,35
CCCC[C@@H]1Cc2[nH][nH]c(=O)c2[C@H](c2cccc3ccccc23)O1,-3,-7,x,0,-2,x
Cc1ccc(Cc2c(-c3cccc(Cl)c3)nc3ccc(Cl)cn23)cc1,-28,39*,27,0,11,x
CCCCNS(=O)(=O)c1ccc2nc(SCC(N)=O)[nH]c2c1,-1,-1,-6,1,0,14
Nc1ncnc2c1ncn2[C@@H]1O[C@H](COP(=O)(O)OP(=O)(O)OP(=O)(O)O)[C@@H](O)[C@H]1O,80*,-5,-3,-6,3,2
COc1ccc(C(=O)Nc2ccc(N3CCOCC3)cc2)cc1S(=O)(=O)N1CCOCC1,13,3,-9,0,-1,x
CN(CC(=O)NC(=O)NC1CCCCC1)CC(=O)Nc1ccccc1C(F)(F)F,0,-3,3,0,-4,x
CCCCCC(=O)Nc1cccc(C2=NOC3(C2)C[C@@H](C(N)=O)N(C(=O)Cc2ccc([N+](=O)[O-])cc2)C3)c1 (some centres undefined),-23,-5,-4,0,3,3
C#CCOCCOCCOCCNc1nc(N2CCN(C(=O)C([C@@H](C)O)n3cc([C@@H](N)CCCCN)nn3)CC2)nc(N2CCN(C(=O)[C@H](CCCN=C(N)N)n3cc(C(N)[C@@H](C)CC)nn3)CC2)n1 (some centres undefined),-26,16,5,0,61*,24
Cc1nnc(C)n1/N=C/c1c(O)ccc2ccccc12,26,0,-10,0,0,14
Clc1ccc(-n2c(SCc3nc4ccccc4[nH]3)nnc2-c2ccncc2)cc1,9,3,4,6.7*,1,4
Clc1cccc(-c2nc3ccc(Br)cn3c2Cc2ccsc2)c1,-44,1,2,0,35*,x
CCCn1c(=N)c(C#N)cc2c(=O)n3ccccc3nc21,x,0,x,0,21,11
C=CCN1C(=O)/C(=C/c2ccc(O)c(OC)c2)S/C1=N/c1nccs1,-16,83*,x,-1,95*,6
C=CCNC(=O)c1cccc2c1C(=O)c1ccc(N3CCCC3)cc1S2(=O)=O,-78,36*,x,0,65,-21
O=C(O)CCn1c(-c2ccccc2)cc2ccccc21,50*,3,-6,0,0,-4
O=C(COC(=O)c1ccccc1)Nc1cc(S(=O)(=O)N2CCCCCC2)ccc1Cl,10,-1,3,0,-3,20
Cc1oc(-c2ccc(F)cc2)cc1-c1nn2c(-c3ccoc3C)nnc2s1,2,39*,x,0,-40,8
CCCc1c(C(=O)Nc2ccc(F)cc2C)cnn1-c1ccccc1,1,5,2,1,1,-5
Cc1sc2nc3c(SC(C)C(=O)O)cc(C(=O)c4ccccc4O)cn3c(=O)c2c1C (centres undefined),-10,2,6,1,5,18
N#C/C(=C\c1coc2ccccc2c1=O)C(N)=S,-28,14,44*,-1,15,-13
O=C(O)c1ccc(N2C(=O)/C(=C/C=C/c3ccccc3)SC2=S)cc1,-6,19,21,0,2,-4
Cc1ccccc1N=C1SC(CC(=O)Nc2ccc3ccccc3c2)C(=O)N1Cc1ccccn1 (centres undefined),5,4,14,-1,4,39
COc1cc(C2NC(=S)NC(C)=C2C(=O)OC(C)C)ccc1OC(C)C (centres undefined),-64,0,-3,0,5,-4
Cn1cncc1C#Cc1ccc2c(=O)c3ccccc3oc2c1,25,4,10,0,5,7
CC1N(C)c2cc(NC(=O)c3ccco3)c(P(=O)(Nc3ccc([N+](=O)[O-])cc3)N3CCOCC3)cc2C1(C)C (centres undefined),-17,11,12,-1,0,-10
